These results are taken from ChEMBL document CHEMBL1128452, “Pseudodipeptide inhibitors of protein farnesyltransferase” (J Med Chem, 1995).

What is called IC50 is the point on the concentration scale where inhibition reaches its midpoint.

Peptide text beside a SMILES is read from it. * marks the point of attachment. NHPhenethyl = c1ccc(CCN*)cc1

The target of assay [1] is Protein farnesyltransferase (Bos taurus, UniProt P29702+P49355). Put plainly: In vitro concentration required to reduce Farnesyltransferase catalyzed incorporation of [3H]FPP into recombinant Ha-Ras protein by 50%. Format: protein-complex assay. In outline: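 Farnesyltransferase was purified from bovine brain and used at ca. 1 nM. It was incubated with compound, [³H]FPP and recombinant Harvey-Ras. Total protein was acid-precipitated and Ras-bound label counted by scintillation. IC50 is the concentration halving incorporation relative to a no-inhibitor control. Values are mean ± SEM of the stated number of determinations, or a single determination estimated reliable within 2-fold.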

Another assay has as its system NIH3T3. Put plainly: Highest nontoxic concentration for cultured NIH 3T3 cells assessed by MTT staining. Type of assay: functional, Mus musculus. In outline:
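NIH 3T3 cells exposed to compound for 48 h. Viability read by MTT staining. The value reported is the highest concentration the cells tolerated without toxicity.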

The target in assay [2] is Geranylgeranyl transferase type I (Bos taurus, UniProt P29702+Q5EAD5). Put plainly: Inhibition of bovine Geranylgeranyl transferase type I. Type of assay: protein-complex assay.

In the case of `C[C@H](NC[C@@H](N)CS)C(=O)NCc1ccccc1`, in assay [1], the IC50 was 2 µM.

Consider `CCC(C)[C@H](NC[C@@H](N)CS)C(=O)NC(CO)Cc1ccccc1` (stereo partly specified), for which the half-maximal inhibitory concentration (IC50) in assay [1] came to 0.37 µM.

`CCC(C)[C@H](NC[C@@H](N)CS)C(=O)NCc1ccc(OC)cc1` (stereo partly specified): the 50% inhibitory concentration (IC50) in assay [1] is 0.66 µM. This compound had a Cytotoxic endpoint with NIH3T3 of 50 µM.

Regarding `CCC(C)[C@@H](CNCCc1ccccc1)NC(=O)[C@@H](N)CS` (stereo partly specified), the IC50 in assay [1] came to 9 µM.

Turning to `CCC[C@H](NC[C@@H](N)CS)C(=O)NCc1ccccc1`, the IC50 in assay [1] was 0.6 µM.

As for `CCC(C)[C@H](NC[C@@H](N)CS)C(=O)NCc1cccc(Cl)c1Cl` (stereo partly specified), the IC50 in assay [1] is 0.023 µM; in assay [2], 6.8 µM. The Cytotoxic endpoint in the assay on NIH3T3 is 5 µM.

As for `CCC(C)[C@H](NC[C@@H](N)CS)C(=O)NCCC(C)C` (stereo partly specified), in assay [2], half-maximal inhibition (IC50) required 100 µM.

For the compound `CC[C@H](NC[C@@H](N)CS)C(=O)NCc1ccccc1`, the IC50 in assay [1] stood at 1.1 µM.

Consider `CCC(C)[C@H](NC[C@H](C)N)C(=O)NCCc1ccccc1` (stereo partly specified), for which the IC50 in assay [1] was more than 10 µM. This compound came in with a Cytotoxic endpoint in the assay on NIH3T3 of more than 100 µM.

As to `CCC(C)[C@H](NC[C@@H](N)CS)C(=O)Nc1cccc(C)c1` (stereo partly specified), the IC50 in assay [1] worked out at 0.046 µM; in assay [2], 6.2 µM. In the assay on NIH3T3, the Cytotoxic endpoint worked out at 25 µM.

With `CCC(C)[C@H](NC[C@@H](N)CS)C(=O)NCc1cccc(C)c1` (stereo partly specified), the IC50 in assay [1] came out at 1 µM. The same compound yielded a Cytotoxic endpoint with NIH3T3 of 25 µM.

Take `CCC(C)[C@H](NC[C@@H](N)CS)C(=O)NCc1ccc(C)cc1C` (stereo partly specified): the figures for the concentration for half-maximal inhibition (IC50) in assay [1] and in assay [2] were 0.12 µM and 30 µM, respectively. Besides, the Cytotoxic endpoint in the assay with NIH3T3 worked out at 10 µM.

On to `CCC(C)[C@H](NC[C@@H](N)CS)C(=O)NCc1ccc(Cl)cc1Cl` (stereo partly specified), for which the IC50 turned out to be 0.097 µM in assay [1] and 10 µM in assay [2]. This compound showed a Cytotoxic endpoint with NIH3T3 of 10 µM.

Take `CCC(C)[C@H](NC[C@@H](N)CS)C(=O)Nc1ccccc1` (stereo partly specified): in assay [1], the half-maximal inhibitory concentration (IC50) worked out at 0.07 µM.

In the case of `CCC(C)[C@H](NC[C@@H](N)CS)C(=O)NCc1ccc(S(N)(=O)=O)cc1` (stereo partly specified), the half-maximal inhibitory concentration (IC50) in assay [1] amounted to 0.4 µM; in assay [2] it was 21 µM. This compound returned a Cytotoxic endpoint in the assay on NIH3T3 of 100 µM.

Regarding `CCC(C)[C@H](NC[C@@H](N)CS)C(=O)NCCc1ccccc1` (stereo partly specified), the 50% inhibitory concentration (IC50) in assay [1] is 0.707 µM. For the same compound, in the assay on NIH3T3, the Cytotoxic endpoint amounted to 10 µM.

For the compound `CCC(C)[C@@H](CNCCc1ccccc1)NC[C@@H](N)CS` (stereo partly specified), in the assay on NIH3T3, the Cytotoxic endpoint came to 10 µM.

`CCC(C)[C@H](NC[C@@H](N)CS)C(=O)Nc1cccc(C)c1C` (stereo partly specified): the 50% inhibitory concentration (IC50) was 0.04 µM in assay [1] and 8.2 µM in assay [2]. Besides, in the assay with NIH3T3, the Cytotoxic endpoint was found to be 10 µM.

`CCC(C)[C@H](NC(=O)CCS)C(=O)NCCc1ccccc1` (stereo partly specified): the concentration for half-maximal inhibition (IC50) in assay [1] is more than 10 µM. Moreover, in the assay on NIH3T3, the Cytotoxic endpoint stood at 10 µM.

With `CCC(C)[C@H](NC[C@@H](N)CS)C(=O)NCc1ccccc1` (stereo partly specified), the 50% inhibitory concentration (IC50) was found to be 0.45 µM in assay [1] and 86 µM in assay [2].

Take `CCC(C)[C@H](NC[C@@H](N)CS)C(=O)N(C)Cc1ccccc1` (stereo partly specified): in assay [1], the concentration for half-maximal inhibition (IC50) stood at 0.945 µM.

Take `CCCCN(Cc1ccccc1)C(=O)[C@@H](NC[C@@H](N)CS)C(C)CC` (stereo partly specified): in assay [1], the IC50 came to 1.3 µM.

Regarding `CCC(C)[C@H](NC[C@@H](N)CS)C(=O)Nc1ccc(C)cc1C` (stereo partly specified), in assay [1], the half-maximal inhibitory concentration (IC50) stood at 0.06 µM. For the same compound, the Cytotoxic endpoint in the assay with NIH3T3 is 5 µM.

In the case of `CCCC[C@H](NC[C@@H](N)CS)C(=O)NCc1ccccc1`, the 50% inhibitory concentration (IC50) in assay [1] worked out at 0.9 µM.

As to `CCC(C)[C@H](NC[C@@H](N)CS)C(=O)NCCCc1ccccc1` (stereo partly specified), the half-inhibitory concentration (IC50) in assay [1] amounted to 0.35 µM.

`CC[C@H](C)[C@H](NC(=O)[C@@H](N)CS)C(=O)NCCc1ccccc1` (H-Cys-Ile-NHPhenethyl): in assay [1], the half-maximal inhibitory concentration (IC50) amounted to 1 µM. The compound also yielded a Cytotoxic endpoint in the assay on NIH3T3 of more than 100 µM.
